Source: PubChem BioAssay (several laboratories)
Hits are enriched below; roughly 1.3% of the tested compounds scored in any of these assays.
proCasp3 act – activators of human procaspase-3 D3A mutant, primary screen, biochemical, absorbance, PC-3 D3A mutant, single concentration | Caspase-3 (Homo sapiens), P42574 | recombinant procaspase-3 D3A, Ac-DEVD-pNA absorbance 405 nm | activation, % at 8.5 µM | 0.11% of 330,000 active | AID 463141, 2010;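 active = activation above the mean of all tested compounds plus 3 SD, cut at about 21% in these data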;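 note: 0% = DMSO alone and 100% = DMSO wells spiked with extra 5 µM PC-3 D3A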
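Technique: 405 nm absorbance of p-nitroaniline, reads at 0 and 120 min; Test system: Procaspase-3 D3A mutant; Incubation: 1 h enzyme-compound preincubation, then 2 h substrate reaction, 25 °C; Repeats: singlicate, each compound tested once; Benchmarks: low control DMSO wells, high control DMSO plus 5 µM PC-3 D3A.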
GRK2 aptamer HTS – compounds blocking aptamer binding on GRK2 – biochemical, human GRK2, bead flow cytometry, HTS, primary screen | Beta-adrenergic receptor kinase 1 (Homo sapiens), P25098 | FAM-aptamer displacement from GRK2 | inhibition of aptamer binding, % at 10 µM | 0.59% of 330,000 active;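 active = inhibition of aptamer binding above 40%, roughly 3 SD of noise, on plates passing a quality check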;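 note: median bead fluorescence of bound FAM aptamer so fluorescent compounds give negative values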
Lipid droplet – inhibitors of hepatocyte lipid droplet formation, primary screen, imaging, high-throughput imaging, BODIPY stain; inhibition, % at 6.5 µM; 0.4% of 240,000 active; AML12 mouse hepatocytes, oleate lipid droplets;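 active = lipid droplet intensity inhibited by at least 50%, with more than 500 cells counted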
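Technique: fluorescence imaging, 20x objective, two fields per well / Assay system: AML12 hepatocytes (mouse) / Measure: % inhibition of lipid droplet signal / Doses: 6.5 µM single-point dosing / Incubation: overnight exposure / Reagent: 100 µM oleic acid challenge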
VLA-4 inh – inhibition in human VLA-4 binding assay, primary screen, VLA-4 allosteric modulator project, MLPCN library, flow cytometry, VLA-4 expressing cells. inhibition, % (about 7 µM as worked out from the volumes in the protocol). 0.2% of 330,000 active. Integrin alpha-4 (Homo sapiens), P13612. ligand binding flow cytometry. AID 2557, 2010; in the data active = inhibition above about 50%
Target sequence (P13612 whole entry, looked up): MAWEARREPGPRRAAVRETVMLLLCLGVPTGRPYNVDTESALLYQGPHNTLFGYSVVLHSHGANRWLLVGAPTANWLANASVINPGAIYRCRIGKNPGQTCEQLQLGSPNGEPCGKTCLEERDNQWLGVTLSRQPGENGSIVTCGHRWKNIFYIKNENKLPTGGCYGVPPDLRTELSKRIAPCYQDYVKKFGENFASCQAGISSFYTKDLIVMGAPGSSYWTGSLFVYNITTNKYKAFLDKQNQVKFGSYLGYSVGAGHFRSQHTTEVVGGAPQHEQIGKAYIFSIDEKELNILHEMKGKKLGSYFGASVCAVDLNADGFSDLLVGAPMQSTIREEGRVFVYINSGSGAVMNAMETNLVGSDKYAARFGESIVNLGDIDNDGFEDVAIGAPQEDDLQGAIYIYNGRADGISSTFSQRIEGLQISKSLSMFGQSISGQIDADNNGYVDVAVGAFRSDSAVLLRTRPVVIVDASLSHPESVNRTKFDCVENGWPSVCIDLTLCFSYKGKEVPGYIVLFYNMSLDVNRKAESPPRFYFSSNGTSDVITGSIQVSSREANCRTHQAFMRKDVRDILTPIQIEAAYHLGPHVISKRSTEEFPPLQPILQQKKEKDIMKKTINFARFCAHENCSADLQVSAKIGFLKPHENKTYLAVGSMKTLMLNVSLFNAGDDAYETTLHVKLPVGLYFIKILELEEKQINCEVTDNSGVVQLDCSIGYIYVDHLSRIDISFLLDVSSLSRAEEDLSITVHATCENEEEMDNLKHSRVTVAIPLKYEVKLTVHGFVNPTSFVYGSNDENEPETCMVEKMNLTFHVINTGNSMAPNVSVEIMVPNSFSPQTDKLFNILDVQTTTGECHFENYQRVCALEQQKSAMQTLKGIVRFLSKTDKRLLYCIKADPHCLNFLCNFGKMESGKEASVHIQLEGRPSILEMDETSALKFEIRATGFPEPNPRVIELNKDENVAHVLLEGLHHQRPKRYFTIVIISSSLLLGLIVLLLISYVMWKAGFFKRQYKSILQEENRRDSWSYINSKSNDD
JMJD2C inh – inhibitors of GASC-1 histone demethylase, primary screen, biochemical, fluorescence, DELFIA europium. Lysine-specific demethylase 4C (Homo sapiens), Q9H3R0. GST-JMJD2C(1-420) H3K9me3 demethylation. inhibition, % at 2.35 µM. 0.069% of 330,000 active;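 active = more than half of a compound's replicate wells show inhibition beyond 50%, single wells judged on their own value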;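 note: signal counts dimethyl H3K9 product captured on neutravidin plate; 0% = median of DMSO wells and 100% = 0.3 times that DMSO median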
procasp7 counter – procaspase-7 activators, primary screen, counter-screen for procaspase-3 activator project, biochemical, absorbance, HTS, human. recombinant procaspase-7, Ac-DEVD-pNA absorbance 405 nm; D23A/D198A/D206A triple mutant, cannot self-cleave; scale: DMSO 0, 5 µM enzyme 100. activation, % at 8.5 µM. 0.093% of 330,000 active. AID 463210, 2010;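 active = percent activation above the screen-wide mean plus 3 SD, cut at about 25% in these data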
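Replicates: singlicate. Assay system: Procaspase-7 triple mutant (PC-7 D3A). Signal: 405 nm absorbance of p-nitroaniline. Times: 1 h preincubation, 2 h reaction. Buffer or medium: Zinc-free HEPES pH 7.4 with 300 mM NaCl, 0.01% Triton X-100. Also added: DEVD-pNA substrate. Benchmarks: DMSO wells as 0%, DMSO with 5 µM added PC-7 as 100%.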
Lipid drop inh – hepatocyte lipid droplet accumulation inhibitors, confirmation, imaging, AML12 mouse hepatocytes, single concentration, high-content. inhibition, % at 5.2 µM. BODIPY lipid droplet imaging; droplets induced with 100 µM oleic acid. shares compounds with Lipid droplet. 65% of 870 active;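 active = inhibition of lipid droplet metric at least 50%, with more than 300 cells in each of four replicates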;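 note: plate controls were DMSO with oleic acid for no effect and 5 µM Triacsin-C for full effect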
AML12 cytotox – AML12 hepatocyte cytotoxicity, counter-screen for hepatic lipid droplet formation project, imaging, DAPI nuclear morphology imaging; shares compounds with Lipid droplet; AML12 mouse hepatocytes; stronger effect = higher value; cells fed 100 µM oleate overnight; z-score at 5 µM; 3% of 870 active; AID 463200, 2010; in the data active = z-score above about 6.3;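 note: compound exposure lasted overnight at 37 °C before fixation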
AML12 tox ATP – AML12 hepatocyte cytotoxicity, confirmation, cytotoxicity control for hepatic lipid droplet formation project, cell-based, single concentration | shares compounds with Lipid droplet | AML12 mouse hepatocyte viability, ATP luminescence; cells loaded with 100 µM oleic acid | cytotoxicity, % at 50 µM | 530 tested, under 10 active | AID 463219, 2010;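 active = cytotoxicity above 50% in each of four replicates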;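 note: compound exposure lasted overnight at 37 °C before the ATP read; 0% = DMSO-treated cells and 100% = wells with no cells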
* marks the source's active call; other numbers are inactive results; nt = no result shown.

SMILES	proCasp3 act	GRK2 aptamer HTS	Lipid droplet	VLA-4 inh	JMJD2C inh	procasp7 counter	Lipid drop inh	AML12 cytotox	AML12 tox ATP
O=C(CCC(=O)c1ccc(Br)cc1)Nc1ccc(F)cc1	3	1	2	8	3	-3	nt	nt	nt
CCCCN(C(=O)CCC(=O)Nc1cc(C)on1)C(C(=O)NC1CCCC1)c1ccc(OCC)cc1 (stereo unspecified)	4	2	74*	-1	7	-8	91*	-0.33	9
Cc1cc(O)c(C)c(O)c1/C=N/NC(=O)c1cccnc1	-6	8	59*	2	2	-7	0	-1.1	nt
Cc1ccc(-c2cc3nc(-c4ccccc4)cc(N4CCC5(CC4)OCCO5)n3n2)cc1	-25	3	9	19	-6	-25	nt	nt	nt
O=C(CNCCC1=CCCCC1)Nc1ccccc1N1CCCCC1	2	0	103*	5	-1	3	-21	-0.93	nt
O=C(COc1ccc(Br)cc1)NNC(=O)c1ccc(-n2cncn2)c([N+](=O)[O-])c1	2	4	nt	46	28	0	nt	nt	nt
O=c1[nH]c(CSc2nnc(-c3ccccc3)n2-c2ccccc2)nc2ccccc12	3	0	62*	9	2	-3	11	-0.27	nt
COc1ccc(C2CC(c3cccs3)=NN2C(=O)CSc2nc3ccccc3s2)cc1 (stereo unspecified)	-11	1	74*	-6	1	1	101*	-0.94	4
Cc1cccc(/C=C2\CCC(C3CCCC3)C2=O)c1 (stereo unspecified)	8	0	2	3	-3	-4	nt	nt	nt
CCOC(=O)c1c(C)[nH]c(N=Nc2ccccc2Cl)c1C	-14	0	65*	9	1	-4	105*	0.39	5
COC(=O)/C=C1/SC(=NC(=O)c2ccc(Cl)cc2)NC1=O	-3	0	nt	-8	5	-12	nt	nt	nt
O=C(CCC(=O)c1ccc(F)cc1)Nc1cccc(S(=O)(=O)Nc2cccc(Cl)c2)c1	1	0	51*	-20	6	-10	-39	0.023	nt
CCc1ccccc1NC(=O)c1cccc(NC(=O)/C=C/c2ccco2)c1	-2	0	53*	3	-4	-1	51	4.3	nt
Cc1cc(-c2nnc(-c3cccc(Cl)c3)o2)no1	7	0	4	-7	0	0	nt	nt	nt
O=C(NCC(c1ccco1)N1CCc2ccccc21)c1ccccc1Br (stereo unspecified)	-13	0	nt	10	12	2	nt	nt	nt
O=C(COC(=O)Cc1ccc(F)cc1)NC(=O)c1ccccc1	-3	5	nt	12	7	7	nt	nt	nt
COc1cccc(NC(=O)Nc2ccc(C(C)(C)C)cc2)c1	nt	nt	3	nt	5	nt	nt	nt	nt
COc1ccc(NC(=O)CCNS(=O)(=O)c2cccc3nonc23)c(OC)c1	8	1	32	-7	2	9	nt	nt	nt
CCOc1ccc(CCNC(=O)CN2C(=O)c3cccnc3Oc3ccc(Cl)cc32)cc1	2	1	-3	-24	-11	0	nt	nt	nt
Cc1nc(CN(C)C(=O)C2CCC(=O)N(CCc3cccc(F)c3)C2)cs1 (stereo unspecified)	-5	1	23	14	-1	3	nt	nt	nt
Cc1nc(N)c(C#N)c(-c2cccnc2)c1-c1ccccc1	8	0	-5	-2	-10	0	nt	nt	nt
CCOc1ccc(CCNC(=O)C2CCN(S(=O)(=O)N3CC(C)CC(C)C3)CC2)cc1OCC (stereo unspecified)	1	0	82*	0	-2	10	5	-0.36	nt
COCCn1c(SCC(=O)Nc2ccc3[nH]c(=O)[nH]c3c2)nc2ccccc21	6	0	nt	-4	26	-2	nt	nt	nt
CCOc1ccc(CCNC(=O)COC(=O)c2ccc(OC)c(OC)c2OC)cc1OCC	-1	2	77*	1	5	8	109*	-0.68	10
CCCCNCCOCCOc1ccc(C)cc1Br	10	3	10	2	-9	-12	nt	nt	nt
SMILES	proCasp3 act	GRK2 aptamer HTS	Lipid droplet	VLA-4 inh	JMJD2C inh	procasp7 counter	Lipid drop inh	AML12 cytotox	AML12 tox ATP
COc1ccc(Cl)cc1NC(=O)CN1C(=O)NC2(CCCC2)C1=O	10	0	88*	8	1	-5	91*	0.56	15
COc1cc2c(cc1OC)CN(CC(=O)Nc1ccc(C)c(C)c1)CC2	10	0	56*	7	10	17	-8	-0.2	nt
COC(=O)Cn1c(O)c(N=NC(=O)CNC(=O)COc2cccc(C)c2)c2ccccc21	0	0	68*	20	9	1	25	-1.1	nt
C=CCN(C(=O)c1csnn1)C(C(=O)NCc1ccccc1)c1ccccc1F (stereo unspecified)	6	2	51*	-1	17	8	56	0.49	2
CC(C)c1ccccc1NC(=O)COC(=O)c1c2c(nc3ccccc13)CCN(Cc1ccccc1)C2	-1	0	54*	-28	8	8	56	-0.0035	16
CC1=CC(C)(C)N2C(=O)C3(NCCc4c3[nH]c3ccccc43)c3cccc1c32 (stereo unspecified)	1	3	62*	-5	9	-1	105*	0.51	12
O=S(=O)(NNc1ccc(Cl)nn1)c1ccc(F)cc1	-14	0	8	-2	23	-10	nt	nt	nt
CCOC(=O)c1sc2cc([N+](=O)[O-])cc(SCCO)c2c1N	-4	2	52*	-15	3	2	61*	-0.48	nt
